# Source: ChEMBL document CHEMBL1144553, “alpha-Biphenylsulfonylamino 2-methylpropyl phosphonates: enantioselective synthesis and selective inhibition of MMPs” (Bioorg Med Chem, 2007)
# Key:
# Collagenase 3 [1] = target: T1, Collagenase 3 (Homo sapiens, UniProt P45452); assay: Inhibition of MMP13
# Outline: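 Purchased pro-MMP-13 was APMA-activated (1 mM, 0.5 h, 37 °C) and used at 0.66 nM final. It was preincubated with inhibitor (seven concentrations) for 4 h at 25 °C in Tris pH 7.5 buffer with CaCl2, Brij 35 and 1% DMSO. Cleavage of Mca-Lys-Pro-Leu-Gly-Leu-Dpa-Ala-Arg-NH2 was followed by fluorescence (ex 325/em 400 nm) every 15 s for 20 min, in triplicate. IC50 fitted to Vi/Vo = 1/(1+[I]/IC50).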
# [2] = target: 72 kDa type IV collagenase (Homo sapiens, UniProt P08253); assay: Inhibition of human recombinant MMP2 expressed in mouse myeloma cells; assay type: cell-based
# Chain of 72 kDa type IV collagenase (P08253 whole entry): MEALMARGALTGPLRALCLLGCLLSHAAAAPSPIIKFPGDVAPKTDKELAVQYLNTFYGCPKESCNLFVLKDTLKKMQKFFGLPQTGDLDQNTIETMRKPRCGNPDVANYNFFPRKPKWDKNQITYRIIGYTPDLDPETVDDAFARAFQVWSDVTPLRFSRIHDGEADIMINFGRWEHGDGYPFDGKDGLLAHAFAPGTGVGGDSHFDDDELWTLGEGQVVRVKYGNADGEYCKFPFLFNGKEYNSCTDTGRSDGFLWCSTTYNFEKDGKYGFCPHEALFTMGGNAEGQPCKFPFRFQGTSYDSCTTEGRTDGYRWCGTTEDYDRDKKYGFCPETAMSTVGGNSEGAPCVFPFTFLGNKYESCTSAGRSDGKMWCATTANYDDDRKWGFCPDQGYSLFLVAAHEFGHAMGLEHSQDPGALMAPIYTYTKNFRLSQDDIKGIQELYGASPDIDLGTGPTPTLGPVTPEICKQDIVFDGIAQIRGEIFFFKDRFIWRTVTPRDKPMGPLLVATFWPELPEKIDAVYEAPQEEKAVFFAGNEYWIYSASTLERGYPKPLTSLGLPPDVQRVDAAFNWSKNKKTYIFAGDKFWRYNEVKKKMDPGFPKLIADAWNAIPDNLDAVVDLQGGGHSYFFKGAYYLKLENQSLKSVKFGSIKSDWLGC
# Outline: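 Recombinant human pro-MMP-2 from transfected mouse myeloma cells, activated with APMA (2 mM, 1 h, 37 °C) and used at 2.9 nM final. It was preincubated 4 h at 25 °C with inhibitor (seven concentrations) in Tris 50 mM pH 7.5 buffer with 1% DMSO. Mca-Lys-Pro-Leu-Gly-Leu-Dpa-Ala-Arg-NH2 fluorescence (ex 325/em 400 nm) was read every 15 s for 20 min, in triplicate. IC50 from Vi/Vo = 1/(1+[I]/IC50).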
# Stromelysin-1 [3] = target: T2, Stromelysin-1 (Homo sapiens, UniProt P08254); assay: Inhibition of MMP3
# Outline: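 Purchased MMP-3 at 1 nM final was preincubated with inhibitor (seven concentrations) for 4 h at 25 °C in Tris pH 7.5 assay buffer containing CaCl2, Brij 35 and 1% DMSO. Substrate was Mca-Arg-Pro-Lys-Pro-Val-Glu-Nva-Trp-Arg-Lys(Dnp)-NH2, with fluorescence (ex 325/em 400 nm) read every 15 s over 20 min, in triplicate. IC50 from initial velocities via Vi/Vo = 1/(1+[I]/IC50).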
# Target sequence in this assay (P08254 whole entry): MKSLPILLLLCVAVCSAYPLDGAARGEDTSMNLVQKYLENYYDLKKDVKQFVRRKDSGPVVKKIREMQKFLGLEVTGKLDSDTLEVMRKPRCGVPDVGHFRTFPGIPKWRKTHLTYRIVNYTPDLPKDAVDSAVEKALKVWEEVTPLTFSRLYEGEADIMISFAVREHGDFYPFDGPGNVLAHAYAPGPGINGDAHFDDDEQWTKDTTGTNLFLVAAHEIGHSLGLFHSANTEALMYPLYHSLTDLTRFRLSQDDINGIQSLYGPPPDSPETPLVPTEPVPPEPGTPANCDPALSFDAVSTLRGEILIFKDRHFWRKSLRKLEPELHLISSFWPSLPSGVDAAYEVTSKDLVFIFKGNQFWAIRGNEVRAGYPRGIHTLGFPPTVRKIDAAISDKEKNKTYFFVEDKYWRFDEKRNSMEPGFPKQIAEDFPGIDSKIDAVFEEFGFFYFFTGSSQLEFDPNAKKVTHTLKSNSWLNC
# Neutrophil collagenase = Neutrophil collagenase (Homo sapiens, UniProt P22894); assay: Inhibition of MMP8
# Chain of Neutrophil collagenase (P22894 whole entry): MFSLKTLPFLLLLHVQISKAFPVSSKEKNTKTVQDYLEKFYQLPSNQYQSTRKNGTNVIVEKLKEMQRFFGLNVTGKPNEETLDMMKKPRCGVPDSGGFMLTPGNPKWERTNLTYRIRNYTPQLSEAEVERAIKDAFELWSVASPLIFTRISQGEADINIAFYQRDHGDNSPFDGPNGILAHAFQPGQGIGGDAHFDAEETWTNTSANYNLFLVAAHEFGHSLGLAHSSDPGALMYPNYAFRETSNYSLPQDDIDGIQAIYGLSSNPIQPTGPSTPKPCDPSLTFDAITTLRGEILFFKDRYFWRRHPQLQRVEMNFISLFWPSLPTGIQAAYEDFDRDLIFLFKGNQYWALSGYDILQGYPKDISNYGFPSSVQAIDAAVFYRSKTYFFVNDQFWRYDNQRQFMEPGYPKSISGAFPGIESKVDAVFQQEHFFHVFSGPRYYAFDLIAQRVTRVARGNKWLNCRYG
# Matrilysin = target: T3, Matrilysin (Homo sapiens, UniProt P09237); assay: Inhibition of MMP7
# T3 sequence (P09237 whole entry): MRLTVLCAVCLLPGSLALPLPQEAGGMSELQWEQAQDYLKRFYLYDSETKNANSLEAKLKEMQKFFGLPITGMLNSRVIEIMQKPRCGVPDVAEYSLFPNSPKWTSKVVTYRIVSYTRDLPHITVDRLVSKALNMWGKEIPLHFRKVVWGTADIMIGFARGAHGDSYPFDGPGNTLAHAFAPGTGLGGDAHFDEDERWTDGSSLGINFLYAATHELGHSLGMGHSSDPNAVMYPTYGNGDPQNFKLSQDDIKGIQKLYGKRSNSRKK
# Outline: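 Pro-MMP-7 from a commercial source, activated with APMA (1 mM, 1 h, 37 °C) and used at 2.4 nM final. It was preincubated 4 h at 25 °C with inhibitor at seven concentrations in Tris pH 7.5 buffer (CaCl2, Brij 35, 1% DMSO). Mca-Lys-Pro-Leu-Gly-Leu-Dpa-Ala-Arg-NH2 cleavage was monitored fluorimetrically (ex 325/em 400 nm) every 15 s for 20 min, in triplicate. IC50 via Vi/Vo = 1/(1+[I]/IC50).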
# [4] = target: T4, Matrix metalloproteinase-9 (Homo sapiens, UniProt P14780); assay: Inhibition of human recombinant MMP9 expressed in mouse myeloma cells; assay type: cell-based
# T4 sequence (P14780 whole entry): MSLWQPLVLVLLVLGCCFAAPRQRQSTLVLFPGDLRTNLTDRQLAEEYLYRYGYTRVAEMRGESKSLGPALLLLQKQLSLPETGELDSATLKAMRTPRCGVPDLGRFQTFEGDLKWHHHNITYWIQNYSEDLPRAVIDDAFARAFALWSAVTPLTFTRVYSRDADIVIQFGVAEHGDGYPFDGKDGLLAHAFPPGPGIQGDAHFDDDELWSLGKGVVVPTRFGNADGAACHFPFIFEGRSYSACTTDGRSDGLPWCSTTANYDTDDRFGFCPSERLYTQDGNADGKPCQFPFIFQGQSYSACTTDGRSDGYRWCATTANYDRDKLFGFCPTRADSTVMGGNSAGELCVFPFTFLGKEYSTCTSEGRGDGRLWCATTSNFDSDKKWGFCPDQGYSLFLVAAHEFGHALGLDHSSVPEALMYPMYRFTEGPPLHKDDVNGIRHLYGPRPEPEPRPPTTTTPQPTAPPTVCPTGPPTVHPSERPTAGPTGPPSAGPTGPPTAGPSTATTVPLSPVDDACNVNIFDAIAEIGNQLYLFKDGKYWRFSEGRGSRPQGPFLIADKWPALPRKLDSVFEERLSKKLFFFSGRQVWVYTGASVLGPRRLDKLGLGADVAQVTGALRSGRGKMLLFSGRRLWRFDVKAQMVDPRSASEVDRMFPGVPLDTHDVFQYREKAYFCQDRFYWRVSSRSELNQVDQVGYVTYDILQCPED
# Outline: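 Human pro-MMP-9 expressed in transfected mouse myeloma cells, APMA-activated (1 mM, 1 h, 37 °C) and used at 2.7 nM final. Preincubated 4 h at 25 °C with inhibitor at seven concentrations in Tris pH 7.5/CaCl2/Brij 35 buffer with 1% DMSO. Fluorogenic Mca-Lys-Pro-Leu-Gly-Leu-Dpa-Ala-Arg-NH2 hydrolysis (ex 325/em 400 nm) was read every 15 s for 20 min, in triplicate. IC50 via Vi/Vo = 1/(1+[I]/IC50).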
# Interstitial collagenase = target: T5, Interstitial collagenase (Homo sapiens, UniProt P03956); assay: Inhibition of MMP1
# T5 sequence (P03956 whole entry): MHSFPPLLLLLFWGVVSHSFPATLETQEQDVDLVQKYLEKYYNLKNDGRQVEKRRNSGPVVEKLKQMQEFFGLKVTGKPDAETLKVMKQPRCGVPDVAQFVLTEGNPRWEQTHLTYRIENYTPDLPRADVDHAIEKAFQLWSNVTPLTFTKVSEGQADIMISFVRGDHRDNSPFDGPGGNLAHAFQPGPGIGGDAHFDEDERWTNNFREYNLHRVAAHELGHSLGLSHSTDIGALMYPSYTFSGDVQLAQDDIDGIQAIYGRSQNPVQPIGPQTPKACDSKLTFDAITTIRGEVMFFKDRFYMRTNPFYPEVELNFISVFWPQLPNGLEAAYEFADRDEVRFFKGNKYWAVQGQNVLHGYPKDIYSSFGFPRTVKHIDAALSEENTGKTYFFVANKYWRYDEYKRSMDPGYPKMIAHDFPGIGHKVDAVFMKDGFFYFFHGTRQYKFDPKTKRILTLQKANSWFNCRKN
# Outline: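 Pro-MMP-1 from a commercial source, activated with APMA (2 mM, 1 h, 37 °C). Enzyme at 0.20 nM final was preincubated 4 h at 25 °C with inhibitor at seven concentrations in Tris 50 mM pH 7.5, NaCl, CaCl2, Brij 35 and 1% DMSO. Mca-Lys-Pro-Leu-Gly-Leu-Dpa-Ala-Arg-NH2 was added and fluorescence (ex 325/em 400 nm) read every 15 s for 20 min, in triplicate. IC50 from Vi/Vo = 1/(1+[I]/IC50).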
# [5] = target: T6, Matrix metalloproteinase-14 (Homo sapiens, UniProt P50281); assay: Inhibition of MMP14
# Outline: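 Commercial MMP-14 at 1 nM final, preincubated 4 h at 25 °C with inhibitor at seven concentrations in Tris 50 mM pH 7.5/NaCl/CaCl2/Brij 35 buffer with 1% DMSO. Read-out was fluorogenic substrate Mca-Lys-Pro-Leu-Gly-Leu-Dpa-Ala-Arg-NH2 hydrolysis (ex 325, em 400 nm), recorded every 15 s for 20 min, in triplicate. IC50 from Vi/Vo = 1/(1+[I]/IC50).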
# [6] = target: T6, Matrix metalloproteinase-14; settings: 100 uM
# [7] = target: T7, Interstitial collagenase (Homo sapiens) (UniProt P03956); assay: Inhibition of human recombinant MMP1 at 100 uM
# T7 sequence (whole entry): T5 sequence (P03956 whole entry)
# Stromelysin-1 [8] = target: T2, Stromelysin-1; assay: Inhibition of MMP3 at 100 uM
# Target sequence in this assay (P08254 100-477 limits assumed): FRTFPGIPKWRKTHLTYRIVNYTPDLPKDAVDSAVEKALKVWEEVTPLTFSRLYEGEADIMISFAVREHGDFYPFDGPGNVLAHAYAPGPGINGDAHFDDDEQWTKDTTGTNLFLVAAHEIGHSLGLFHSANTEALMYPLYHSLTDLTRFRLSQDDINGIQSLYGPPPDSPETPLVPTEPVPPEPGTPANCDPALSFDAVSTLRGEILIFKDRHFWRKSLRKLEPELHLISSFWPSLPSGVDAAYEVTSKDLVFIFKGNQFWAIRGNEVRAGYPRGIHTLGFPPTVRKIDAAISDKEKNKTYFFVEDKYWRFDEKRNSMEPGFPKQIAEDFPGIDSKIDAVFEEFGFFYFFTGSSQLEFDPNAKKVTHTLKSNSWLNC
# [9] = target: T8, Matrilysin (Homo sapiens) (UniProt P09237); assay: Inhibition of MMP7 at 100 uM
# T8 sequence (whole entry): T3 sequence (P09237 whole entry)
# Collagenase 3 [10] = target: T1, Collagenase 3; assay: Inhibition of MMP13 at 100 uM
# [11] = target: T4, Matrix metalloproteinase-9; assay: Inhibition of human recombinant MMP9 expressed in mouse myeloma cells at 100 uM; assay type: cell-based
IC50 (Collagenase 3 [1]),IC50 [2],IC50 (Stromelysin-1 [3]),IC50 (Neutrophil collagenase),IC50 (Matrilysin),IC50 [4],IC50 (Interstitial collagenase),IC50 [5],inhibition [6],inhibition [7],inhibition (Stromelysin-1 [8]),inhibition [9],inhibition (Collagenase 3 [10]),inhibition [11],Compound
1.1 nM,0.39 nM,12 nM,0.37 nM,450 nM,0.56 nM,450 nM,11 nM,–,–,–,–,–,–,CCOc1ccc(-c2ccc(S(=O)(=O)N[C@@H](C(C)C)P(=O)(O)O)cc2)cc1
63 nM,53 nM,1200 nM,2.4 nM,20000 nM,170 nM,590 nM,180 nM,–,–,–,–,–,–,CC(C)[C@H](NS(=O)(=O)c1ccc(-c2cccc(F)c2)cc1)P(=O)(O)O
–,1100 nM,–,–,–,–,–,–,63%,5%,16%,17%,68%,40%,COc1ccc(-c2ccc(S(=O)(=O)N[C@H](C(C)C)P(=O)(O)O)cc2)cc1
4.2 nM,1.8 nM,36 nM,1.5 nM,2000 nM,24 nM,600 nM,130 nM,–,–,–,–,–,–,CC(C)Oc1ccc(-c2ccc(S(=O)(=O)N[C@@H](C(C)C)P(=O)(O)O)cc2)cc1
24 nM,30 nM,440 nM,1.3 nM,2900 nM,160 nM,320 nM,75 nM,–,–,–,–,–,–,CC(C)[C@H](NS(=O)(=O)c1ccc(-c2cccc(Cl)c2)cc1)P(=O)(O)O
2.6 nM,1.5 nM,52 nM,–,460 nM,8 nM,150 nM,79 nM,–,–,–,–,–,–,COc1ccc(-c2ccc(S(=O)(=O)N[C@@H](C(C)C)P(=O)(O)O)cc2)cc1
13 nM,20 nM,150 nM,1.1 nM,1400 nM,59 nM,160 nM,32 nM,–,–,–,–,–,–,CC(C)[C@H](NS(=O)(=O)c1ccc(-c2ccc(F)cc2)cc1)P(=O)(O)O
820 nM,980 nM,–,260 nM,50000 nM,7100 nM,–,6000 nM,–,33%,34%,–,–,–,CC(C)[C@H](NS(=O)(=O)c1ccc(CCc2ccccc2)cc1)P(=O)(O)O
5.3 nM,8.7 nM,28 nM,0.81 nM,1700 nM,21 nM,77 nM,47 nM,–,–,–,–,–,–,CC(C)[C@H](NS(=O)(=O)c1ccc(-c2ccc(Cl)cc2)cc1)P(=O)(O)O
480 nM,790 nM,–,110 nM,130000 nM,680 nM,–,40000 nM,–,9%,31%,–,–,–,COc1ccc(CCc2ccc(S(=O)(=O)N[C@@H](C(C)C)P(=O)(O)O)cc2)cc1
15 nM,24 nM,230 nM,0.4 nM,1100 nM,64 nM,320 nM,26 nM,–,–,–,–,–,–,Cc1cccc(-c2ccc(S(=O)(=O)N[C@@H](C(C)C)P(=O)(O)O)cc2)c1
3.3 nM,2.3 nM,45 nM,0.39 nM,150 nM,4.1 nM,98 nM,11 nM,–,–,–,–,–,–,Cc1ccc(-c2ccc(S(=O)(=O)N[C@@H](C(C)C)P(=O)(O)O)cc2)cc1
